In ChEMBL document CHEMBL1275449, “Potent in vitro antifungal activities of naturally occurring acetylenic acids” (Antimicrob Agents Chemother, 2008):
In brackets after ≈: the same amount, converted by molar mass. Activity calls are given as the source filed them. The calls are words filed in the database; no cut-off is given here.

How the values were obtained:
[1] = tested on: Aspergillus niger; assay: Antifungal activity against Aspergillus niger ATCC 16404 at 10.8 uM after 48 hrs by CLSI method; assay type: functional, organism-based
[2] = tested on: Pichia kudriavzevii; assay: Antifungal activity against Candida krusei ATCC 6258 after 48 hrs by CLSI method; assay type: functional, organism-based; conditions: ATCC 6258, 48 h
Summary of the method: (§1)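 Candida inocula came from 24–72-h SD agar colonies suspended in saline. They were diluted by OD630 standard curve into RPMI 1640 (0.2% dextrose, 0.03% glutamine, 0.165 M MOPS, pH 7.0) to 1.5 × 10³ CFU/ml. Compounds were run as 11 twofold dilutions in 20% DMSO-saline, in duplicate, at 35°C for 48 h, with OD530 read before and after. Percent growth at the top concentration, IC50, MIC, and MFC (SD agar plating) were derived.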

[3] = tested on: Trichophyton rubrum; assay: Antifungal activity against Trichophyton rubrum ATCC 10218 by CLSI method; assay type: functional, organism-based
Summary of the method: (§2)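 Growth scraped from 1- to 6-week-old potato dextrose slants and filtered through Miracloth. Diluted in 5% Alamar blue-RPMI 1640 (MOPS pH 7.0) to 2.7 × 10⁴ CFU/ml. Eleven twofold dilutions in duplicate. Fluorescence at 544 nm excitation/590 nm emission read before and after 35°C, 5 days. IC50 fitted from percent growth. MIC taken as no detectable growth; MFC from clear or blue wells plated on PD agar.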

[4] = tested on: Trichophyton mentagrophytes; assay: Antifungal activity against Trichophyton mentagrophytes ATCC 9533 by CLSI method; assay type: functional, organism-based; summary of the method: as §2
[5] = tested on: Nakaseomyces glabratus; assay: Antifungal activity against Candida glabrata ATCC 90030 after 48 hrs by CLSI methodCandida glabrata; assay type: functional, organism-based; conditions: ATCC 90030, 48 h; summary of the method: as §1
[6] = tested on: Cryptococcus neoformans; assay: Antifungal activity against Cryptococcus neoformans ATCC 66031 after 72 hrs by CLSI method; assay type: functional, organism-based; conditions: ATCC 66031, 72 h
Summary of the method: (§3)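 SD broth replaced RPMI because growth in RPMI was poor; other CLSI conditions were kept. Inoculum was 1.5 × 10³ CFU/ml from colonies on SD agar, checked by plating. Twofold serial dilutions (11 concentrations) in 20% DMSO-saline were tested in duplicate. OD530 was read before and after incubation at 35°C for 72 h. Percent growth gave IC50; the MIC is the lowest concentration with no detectable growth.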

[7] = tested on: Candida albicans; assay: Antifungal activity against Candida albicans ATCC 60193 after 48 hrs by CLSI method; assay type: functional, organism-based; conditions: ATCC 60193, 48 h
Summary of the method: (§4)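 CLSI broth microdilution. Colonies from 24–72 h SD agar suspended in saline and sized by OD630 standard curve. Inoculum 1.5 × 10³ CFU/ml (final) in RPMI 1640 (0.2% dextrose, 0.03% glutamine, 0.165 M MOPS, pH 7.0). Twofold dilutions (11 levels) from 20% DMSO-saline, in duplicate. 35°C for 48 h, OD530 read before and after. IC50 fitted from % growth. MIC: no detectable growth. MFC: subculture onto SD agar.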

[8] = tested on: Candida parapsilosis; assay: Antifungal activity against Candida parapsilosis ATCC 22019 after 48 hrs by CLSI method; assay type: functional, organism-based; conditions: Lodderomyces parapsilosis, ATCC 22019, 48 h
Summary of the method: (§5)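 Yeast suspensions made from 3-5 colonies off 24-72 h SD agar plates in saline. They were diluted by OD630 standard curve in RPMI 1640 (0.2% dextrose, 0.03% glutamine, 0.165 M MOPS, pH 7.0) to 1.5 × 10³ CFU/ml. Twofold dilutions (11 concentrations, 20% DMSO-saline) run in duplicate. OD530 read before and after 35°C, 48 h. Line values are top test concentrations; no-growth endpoints give MIC/MFC.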

[9] = tested on: Trichophyton mentagrophytes; assay: Antifungal activity against Trichophyton mentagrophytes ATCC MYA-4439 by CLSI method; assay type: functional, organism-based; summary of the method: as §2
[10] = tested on: Candida albicans; assay: Antifungal activity against Candida albicans ATCC 32354 after 48 hrs by CLSI method; assay type: functional, organism-based; conditions: ATCC 32354, 48 h; summary of the method: as §4
[11] = tested on: Candida tropicalis; assay: Antifungal activity against Candida tropicalis ATCC 750 after 48 hrs by CLSI method; assay type: functional, organism-based; conditions: ATCC 750, 48 h; summary of the method: as §5
[12] = tested on: Candida albicans; assay: Antifungal activity against Candida albicans ATCC 14053 after 48 hrs by CLSI method; assay type: functional, organism-based; conditions: ATCC 14053, 48 h; summary of the method: as §4
[13] = tested on: Aspergillus fumigatus; assay: Antifungal activity against Aspergillus fumigatus ATCC 204305 after 48 h by CLSI method; conditions: ATCC 204305, 48 h
[14] = tested on: Candida albicans; assay: Antifungal activity against Fluconazole resistant Candida albicans clinical isolate 17 after 48 hrs by CLSI method; assay type: functional, organism-based; summary of the method: as §4
[15] = tested on: Aspergillus flavus; assay: Antifungal activity against Aspergillus flavus ATCC 204304 at 10.8 uM after 48 hrs by CLSI method; assay type: functional, organism-based
[16] = tested on: Aspergillus fumigatus; assay: Antifungal activity against Aspergillus fumigatus ATCC 90906 after 48 h by CLSI method; conditions: ATCC 90906, 48 h
[17] = tested on: Candida albicans; assay: Antifungal activity against Fluconazole resistant Candida albicans clinical isolate 1 after 48 hrs by CLSI method; assay type: functional, organism-based; summary of the method: as §4
[18] = tested on: Candida albicans; assay: Antifungal activity against Candida albicans ATCC 90028 after 48 hrs by CLSI method; assay type: functional, organism-based; conditions: ATCC 90028, 48 h; summary of the method: as §4
[19] = tested on: Cryptococcus neoformans; assay: Antifungal activity against Cryptococcus neoformans ATCC 90113 after 72 hrs by CLSI method; assay type: functional, organism-based; conditions: ATCC 90113, 72 h; summary of the method: as §3
[20] = tested on: Aspergillus niger; assay: Antifungal activity against Aspergillus niger ATCC 16404 after 48 h by CLSI method; conditions: ATCC 16404, 48 h
[21] = tested on: Trichophyton rubrum; assay: Antifungal activity against Trichophyton rubrum ATCC MYA-4438 by CLSI method; assay type: functional, organism-based; summary of the method: as §2
[22] = tested on: Aspergillus flavus; assay: Antifungal activity against Aspergillus flavus ATCC 204304 after 48 h by CLSI method; conditions: ATCC 204304, 48 h
[23] = tested on: Candida albicans; assay: Antifungal activity against Candida albicans ATCC 200955 after 48 hrs by CLSI method; assay type: functional, organism-based; conditions: ATCC 200955, 48 h; summary of the method: as §4

## C[C@@H]1[C@H](O)[C@@H](C)/C=C/C=C/C=C/C=C/C=C/C=C/C=C/[C@H](O[C@@H]2O[C@H](C)[C@@H](O)[C@H](N)[C@@H]2O)C[C@@H]2O[C@](O)(C[C@@H](O)C[C@@H](O)[C@H](O)CC[C@@H](O)C[C@@H](O)CC(=O)O[C@H]1C)C[C@H](O)[C@H]2C(=O)O [AMPHOTERICIN B]
[1]
  Activity: inactive
[2]
  MFC: 2.7 µM (≈ 2.5 µg/mL)
  MIC: 2 µM (≈ 1.85 µg/mL)
[3]
  IC50: 600 nM
  MFC: 1.4 µM (≈ 1.29 µg/mL)
  MIC: 1.4 µM (≈ 1.29 µg/mL)
[4]
  IC50: 600 nM
  MFC: 2.7 µM (≈ 2.5 µg/mL)
  MIC: 2 µM (≈ 1.85 µg/mL)
[5]
  IC50: 400 nM
  MFC: 1.4 µM (≈ 1.29 µg/mL)
  MIC: 1.4 µM (≈ 1.29 µg/mL)
[6]
  IC50: 80 nM
  MFC: 0.34 µM (≈ 0.314 µg/mL)
  MIC: 0.34 µM (≈ 0.314 µg/mL)
[7]
  IC50: 200 nM
  MFC: 1.4 µM (≈ 1.29 µg/mL)
  MIC: 1 µM (≈ 0.924 µg/mL)
[8]
  IC50: 300 nM
  MFC: 5.4 µM (≈ 4.99 µg/mL)
  MIC: 2 µM (≈ 1.85 µg/mL)
[9]
  IC50: 900 nM
  MFC: 1.4 µM (≈ 1.29 µg/mL)
  MIC: 1.4 µM (≈ 1.29 µg/mL)
[10]
  MFC: 1.4 µM (≈ 1.29 µg/mL)
  MIC: 1 µM (≈ 0.924 µg/mL)
[11]
  IC50: 300 nM
  MFC: 1.4 µM (≈ 1.29 µg/mL)
  MIC: 1 µM (≈ 0.924 µg/mL)
[12]
  MFC: 1.4 µM (≈ 1.29 µg/mL)
  MIC: 1 µM (≈ 0.924 µg/mL)
[13]
  IC50: 1200 nM
  MFC: 10.8 µM (≈ 9.98 µg/mL)
  MIC: 2 µM (≈ 1.85 µg/mL)
[14]
  IC50: 200 nM
  MFC: 1.4 µM (≈ 1.29 µg/mL)
  MIC: 1 µM (≈ 0.924 µg/mL)
[15]
  Activity: inactive
[16]
  IC50: 900 nM
  MFC: 2.7 µM (≈ 2.5 µg/mL)
  MIC: 1.4 µM (≈ 1.29 µg/mL)
[17]
  IC50: 200 nM
  MFC: 1.4 µM (≈ 1.29 µg/mL)
  MIC: 1 µM (≈ 0.924 µg/mL)
[18]
  MFC: 1.4 µM (≈ 1.29 µg/mL)
  MIC: 1 µM (≈ 0.924 µg/mL)
[19]
  IC50: 300 nM
  MFC: 0.7 µM (≈ 0.647 µg/mL)
  MIC: 0.7 µM (≈ 0.647 µg/mL)
[20]
  IC50: 900 nM
  MIC: 2 µM (≈ 1.85 µg/mL)
[21]
  IC50: 600 nM
  MFC: 5.4 µM (≈ 4.99 µg/mL)
  MIC: 1.4 µM (≈ 1.29 µg/mL)
[22]
  IC50: 1500 nM
  MIC: 2.7 µM (≈ 2.5 µg/mL)
[23]
  IC50: 600 nM
  MFC: 2.7 µM (≈ 2.5 µg/mL)
  MIC: 2.7 µM (≈ 2.5 µg/mL)
